Screens as filed in PubChem.
B2AR ag: beta2AR agonists driving receptor internalization, primary screen, cell-based, FAP fluorogen, flow cytometry; response, % (no concentration beside the values); hit rate 0.43% among 340,000; Beta-2 adrenergic receptor (Homo sapiens), P07550; AID 504454, 2011; Am2.2-beta2AR cells;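 active = response above a set limit, near 3 SD of response in nonfluorescent compounds, cut at about 42% in these data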
H9c2 protect: cardioprotection against H2O2-induced cell death, primary screen, uHTS, H9c2 cells, ATPLite luminescence | protection from H2O2 cell death, % at 20 µM | hit rate 0.63% among 360,000 | H9c2 cardiomyocytes, H2O2 injury protection, 2 h;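 active = compounds giving at least 50% protection of heart cells from peroxide-induced death in the single-dose screen, raw or plate-pattern-corrected value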;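 also: 0% = DMSO wells with peroxide and 100% = DMSO wells without peroxide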
HKDC1 inh: HKDC1 hexokinase inhibitors, primary screen, biochemical, fluorescence, uHTS. Q2TB90. recombinant HKDC1, G6PDH/diaphorase resazurin coupled fluorescence. inhibition, % at 20 µM. hit rate 0.16% among 340,000. AID 493160, 2011;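 active = inhibition above about 35% when tested at 20 µM, limit read from the data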;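 also: plate controls were DMSO wells with enzyme for no effect and DMSO wells lacking enzyme for full effect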
Target sequence (Q2TB90 whole entry, looked up): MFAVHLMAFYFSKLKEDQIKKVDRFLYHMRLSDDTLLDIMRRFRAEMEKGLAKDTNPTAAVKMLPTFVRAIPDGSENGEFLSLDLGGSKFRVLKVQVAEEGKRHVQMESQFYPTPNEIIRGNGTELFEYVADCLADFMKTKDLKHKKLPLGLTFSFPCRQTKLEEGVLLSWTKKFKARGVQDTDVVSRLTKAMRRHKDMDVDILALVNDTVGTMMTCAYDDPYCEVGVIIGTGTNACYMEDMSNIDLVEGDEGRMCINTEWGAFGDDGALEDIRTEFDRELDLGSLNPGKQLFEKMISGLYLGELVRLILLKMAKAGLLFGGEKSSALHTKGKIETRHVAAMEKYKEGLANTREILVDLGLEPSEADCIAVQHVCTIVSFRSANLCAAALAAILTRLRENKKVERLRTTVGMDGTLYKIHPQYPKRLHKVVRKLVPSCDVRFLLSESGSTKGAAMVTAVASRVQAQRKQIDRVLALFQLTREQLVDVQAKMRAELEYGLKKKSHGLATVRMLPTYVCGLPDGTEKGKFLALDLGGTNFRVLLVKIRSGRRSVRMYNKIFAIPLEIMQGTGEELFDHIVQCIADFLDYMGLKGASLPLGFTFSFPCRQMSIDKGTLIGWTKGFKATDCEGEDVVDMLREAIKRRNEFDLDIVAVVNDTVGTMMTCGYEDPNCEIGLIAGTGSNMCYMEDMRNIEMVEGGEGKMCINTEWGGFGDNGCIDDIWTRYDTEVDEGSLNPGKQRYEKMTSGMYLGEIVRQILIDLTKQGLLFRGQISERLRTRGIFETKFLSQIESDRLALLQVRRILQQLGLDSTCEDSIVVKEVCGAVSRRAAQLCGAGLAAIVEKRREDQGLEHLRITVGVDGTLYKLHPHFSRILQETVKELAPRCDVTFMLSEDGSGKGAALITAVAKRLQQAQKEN
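Assay system: recombinant HKDC1 hexokinase; detection: coupled resazurin fluorescence, excitation 525 nm, emission 613 nm; benchmarks: DMSO-plus-enzyme-mix negative control, buffer-substituted positive control; compound dosing: single 20 µM dose; schedule: 90 min at room temperature in dark; also added: glucose plus 1 mM ATP as hexokinase substrates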
aDG glyco up: activators of alpha-DG glycosylation, primary screen, uHTS, Pro5-aDG cells, AlphaScreen; alpha-DG glycosylation AlphaScreen (IIH6); 0% Pro5, 100% B10-LARGE cell signal; activation, % at 10 µM; hit rate 0.22% among 360,000; AID 624168, 2012;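 active = activation of at least 8% versus controls, or a plate z-score of at least 8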;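 also: Pro5 are CHO cells carrying HIG-tagged alpha-DG that lacks glycosylation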
PfG6PD inh: PfG6PD enzyme inhibitors, primary screen, biochemical, fluorescence intensity, uHTS. glucose-6-phosphate dehydrogenase-6-phosphogluconolactonase (Plasmodium falciparum 3D7). PfGluPho enzyme, NADPH resazurin-diaphorase fluorescence. inhibition, % at 20 µM. hit rate 0.78% among 350,000. AID 504690, 2011;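 active = inhibition reaching at least a set limit at 20 µM in the primary screen, cut at about 59% in these data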;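 also: 0% = DMSO wells with substrate and 100% = DMSO wells lacking glucose-6-phosphate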
UCH37 DUB inh: inhibitors of human UCH37 deubiquitinase, primary screen, biochemical, Ub-AMC cleavage, fluorescence. purified proteasome/UCH37. hit rate 0.33% among 330,000. AID 588478, 2011. Ubiquitin carboxyl-terminal hydrolase isozyme L5 (Homo sapiens), Q9Y5K5. inhibition, % (no concentration beside the values);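 active = mean inhibition over replicate wells above about 20%, limit read from the data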;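 also: 0% = compound-free wells with enzyme and 100% = wells lacking proteasome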
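Schedule: 30 min plus 25 min, room temperature / Material: human UCH37 within purified proteasomes / Technique: AMC fluorescence intensity at 355/460 nm / Buffer or medium: pH 7.4 Tris-HCl (50 mM) with ovalbumin, ATP-MgCl2, DTT / Controls: wells without proteasome as full block, compound-free enzyme plus substrate as uninhibited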
* hit, by the source's call. Sampled rows, rich in hits. Any-hit rate of the full collection: about 2.1%.

How did COC(=O)NN=Cc1cn(CCCOc2ccccc2)c2ccccc12 do in these assays?
UCH37 DUB inh: 4.2

What do the screens show for `CC(=O)Cn1cnc2c(sc3nc(C)cc(C)c32)c1=O`?
B2AR ag: -8.2; H9c2 protect: -0.9; HKDC1 inh: -4.5; aDG glyco up: -0.1; PfG6PD inh: -1.6; UCH37 DUB inh: 3.2

What do the screens show for `COCCn1cnc2c(c1=O)c1nc3ccccc3nc1n2/N=C/c1cccc(OC)c1`?
B2AR ag: 3.8; H9c2 protect: 51.8*; HKDC1 inh: 2.5; aDG glyco up: -0.3; PfG6PD inh: 10.4

What do the screens show for `CC(Cn1cnc([N+](=O)[O-])n1)=NNC(=O)c1ccncc1`?
UCH37 DUB inh: 1.5

How did CC(=NN=C(N)N)c1cc(Cl)ccc1Cl do in these assays?
UCH37 DUB inh: 1.5

How did CCCNC(=O)CC(C)=NNC(=O)C(=O)Nc1ccccn1 do in these assays?
UCH37 DUB inh: 1.7

How did COc1ccc(-c2csc(NC(=O)c3cc(=O)c4ccccc4o3)n2)cc1OC do in these assays?
B2AR ag: -0.1; H9c2 protect: 26.7; HKDC1 inh: 12.4; aDG glyco up: -0.4; PfG6PD inh: 67.0*; UCH37 DUB inh: -0.1

Results for COc1ccc(C(=O)/C=C/C(=O)N(CC(=O)NC2CCCCC2)Cc2ccc(F)cc2)c(O)c1 ?
B2AR ag: 123.3*; H9c2 protect: -32.5; HKDC1 inh: 7.8; aDG glyco up: -0.7; PfG6PD inh: 53.2; UCH37 DUB inh: -2.2

Results for NC(=O)CCn1c(C(=O)c2ccc(Cl)cc2)c2ccccc2[n+]1[O-] ?
B2AR ag: -8.8; H9c2 protect: 12.9; HKDC1 inh: -0.3; aDG glyco up: -0.2; PfG6PD inh: 14.1; UCH37 DUB inh: 28.3*

Results for COc1ccc2nc(C)cc(SCC(=O)NN=Cc3ccc(O)cc3O)c2c1 ?
UCH37 DUB inh: -7.8

How did N#Cc1ccccc1C=NNc1nc(-c2ccccc2)c2cc(Br)ccc2n1 do in these assays?
UCH37 DUB inh: -0.2

What do the screens show for `CCOC(=O)c1cnc(-n2nc(C)cc2C)nc1NCc1ccccc1`?
B2AR ag: -3.5; H9c2 protect: 63.3*; HKDC1 inh: 2.7; aDG glyco up: 4.8; PfG6PD inh: 19.6; UCH37 DUB inh: 5.0

How did O=C(CNC(=O)c1cccs1)OCC(=O)c1ccccc1 do in these assays?
B2AR ag: 6.4; H9c2 protect: 2.9; HKDC1 inh: 4.3; aDG glyco up: 0.2; PfG6PD inh: -6.8; UCH37 DUB inh: -1.4

What do the screens show for `O=C(NN=Cc1ccccn1)c1cc(-c2ccc(Br)s2)[nH]n1`?
UCH37 DUB inh: 2.6

Results for COc1cccc(/C=N/NC(=O)CNC(=O)C2COc3ccccc3O2)c1O (stereo not given) ?
B2AR ag: 12.3; H9c2 protect: 66.1*; HKDC1 inh: -14.3; aDG glyco up: 0.6; PfG6PD inh: -28.4

What do the screens show for `Nc1ccc2nc(-c3cccs3)[nH]c2c1`?
B2AR ag: -7.8; H9c2 protect: 66.0*; HKDC1 inh: -5.8; aDG glyco up: -0.2; PfG6PD inh: -4.8; UCH37 DUB inh: inactive

How did COc1cc(-c2nc(C(=O)NCC3CCCO3)cc3c2[nH]c2ccccc23)cc(OC)c1OC (stereo not given) do in these assays?
B2AR ag: 5.3; H9c2 protect: 38.4; HKDC1 inh: -0.3; aDG glyco up: -0.6; PfG6PD inh: 33.4; UCH37 DUB inh: -50.1

What do the screens show for `S=c1[nH]nc(-c2ccco2)n1N=C/C=C/c1ccccc1`?
UCH37 DUB inh: 6.7

How did CCOc1ccc(NC(=Nc2nc(C)cc(C)n2)NC(C)=O)cc1 do in these assays?
UCH37 DUB inh: 5.1

How did CN(CC(=O)Nc1ccccc1Br)C(=O)CCc1nc2ccccc2c(=O)[nH]1 do in these assays?
B2AR ag: 2.4; H9c2 protect: 72.7*; HKDC1 inh: -4.3; aDG glyco up: -0.3; PfG6PD inh: 5.2; UCH37 DUB inh: 1.7
